The list is not random: actives were taken first. Their share in the collection is about 1.8%.
M4 antag: human M4 muscarinic receptor antagonists, primary screen, CHO cells, Fluo-8 calcium fluorescence. AID 624125, 2012. inhibition, % at 3 µM. CHO-hM4 cells, ACh EC80. Muscarinic acetylcholine receptor M4 (Homo sapiens), P08173. 360,000 compounds, 0.73% hits;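 active means inhibition above its plate's cutoff, the mean inhibition of sample wells plus 3 SD, cut at about 27% in these data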
Target sequence (P08173 whole entry, looked up): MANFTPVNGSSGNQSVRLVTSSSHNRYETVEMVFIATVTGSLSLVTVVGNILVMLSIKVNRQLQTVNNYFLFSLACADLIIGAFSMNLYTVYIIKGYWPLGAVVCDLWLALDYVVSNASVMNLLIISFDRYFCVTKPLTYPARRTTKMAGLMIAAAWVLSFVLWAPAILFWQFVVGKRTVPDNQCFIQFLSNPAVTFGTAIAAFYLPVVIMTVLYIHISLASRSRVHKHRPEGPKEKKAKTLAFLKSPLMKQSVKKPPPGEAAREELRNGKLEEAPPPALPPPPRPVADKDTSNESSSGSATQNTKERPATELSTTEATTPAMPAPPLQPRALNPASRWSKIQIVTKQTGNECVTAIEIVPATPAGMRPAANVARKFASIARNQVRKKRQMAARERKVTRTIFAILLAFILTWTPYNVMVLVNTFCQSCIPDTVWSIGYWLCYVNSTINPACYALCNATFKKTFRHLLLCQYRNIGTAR
CHRM5 antagonist: human M5 muscarinic receptor antagonists, primary screen, CHO cells, Fluo-8 calcium fluorescence; CHO-hM5 cells, ACh EC80; inhibition, % at 3 µM; 360,000 compounds, 0.59% hits; AID 624040, 2012;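 active means inhibition above a per-plate cutoff, the mean of that plate's test compounds plus 3 SD, cut at about 27% in these data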
M5 ag: human M5 muscarinic receptor agonists, primary screen, CHO-K1 cells, Fluo-8 calcium fluorescence | 360,000 compounds, 0.19% hits | activation, % at 3 µM | CHO-K1 hM5 cells; 0% DMSO wells, 100% maximal acetylcholine response;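 active means activation above the run's mean over test compounds plus 3 SD, cut at about 23% in these data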;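 further: signal is peak over basal fluorescence ratio across the kinetic read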
CHRM5 PAM: human M5 muscarinic receptor positive allosteric modulators, primary screen, CHO-K1 cells, Fluo-8 calcium fluorescence; CHO-K1 hM5, ACh EC20 PAM; 0% = ACh EC20, 100% = ACh EC100; activation, % at 3 µM; 360,000 compounds, 0.3% hits; AID 624038, 2012;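 active means activation above the run cutoff, the mean activation of all test compounds plus 3 SD, cut at about 18% in these data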
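Assay system: CHO-K1 hM5 cells / Incubation: Fluo-8 loading 80 min at 37 °C plus 30 min room temperature / Technique: Fluo-8 calcium dye fluorescence, kinetic read / Repeats: single replicate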
CHRM4 PAM: human M4 muscarinic receptor positive allosteric modulators, primary screen, CHO-K1 cells, Fluo-8 calcium fluorescence | Muscarinic acetylcholine receptor M4 (Homo sapiens), P08173 | CHO-K1 hM4/Gqi5, ACh EC20; 0% = ACh EC20, 100% = maximal ACh | activation, % at 3 µM | 360,000 compounds, 0.4% hits;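 active means activation above its plate's cutoff, the mean activation of sample wells plus 3 SD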
M4 ag: human M4 muscarinic receptor agonists, primary screen, CHO-K1 cells, Fluo-8 calcium fluorescence | CHO-K1 hM4/Gqi5; vehicle 0%, full acetylcholine response 100% | activation, % at 3 µM | 360,000 compounds, 0.14% hits;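 active means activation above the run mean over all test wells plus 3 SD, cut at about 32% in these data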;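 further: peak over basal fluorescence ratio per well then scaled between controls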
Hits are given with their value; n = inactive.

SMILES | M4 antag | CHRM5 antagonist | M5 ag | CHRM5 PAM | CHRM4 PAM | M4 ag
CCc1cc(C(=O)N2CCN(S(=O)(=O)c3ccc(Cl)cc3)CC2)sc1C | n | n | n | n | n | n
O=[N+]([O-])c1ccc(NC(=S)NCCc2ccc(Cl)cc2)cc1 | n | 27 | n | n | n | n
OC(CCN1CCCCC1)c1ccc(-c2ccccc2)cc1 (stereo unspecified) | n | n | n | n | n | n
C/C(=N\OCc1ccc(C#N)cc1)c1ccccc1 | n | n | n | n | n | n
COc1cc(NC(=O)COc2cc(O)c3c(c2)OC(C)(C)CC3=O)cc(OC)c1OC | n | 43 | n | n | n | n
CCOC(=O)C1CCN(CC(=O)Nc2cc(S(=O)(=O)N3CCCCC3)ccc2Cl)CC1 | n | n | n | n | n | n
COC(=O)[C@H](Cc1ccccc1)NC(=O)C1(OC(C)=O)CC(OC(C)=O)C(OC(C)=O)C(OC(C)=O)C1 (stereo partly specified) | n | n | n | n | n | n
CCOC(=O)C(C)N1c2cccc3cccc(c23)S1(=O)=O (stereo unspecified) | n | n | n | n | n | n
O=C(Nc1ccc2nc([C@H]3C[C@H](O)[C@@H](CO)O3)[nH]c2c1)NC(c1ccccc1)c1ccccc1 | n | n | n | n | n | n
CCOc1ccc(NC(=O)COc2ccc(C(=O)NCC3CCCO3)cc2OC)cc1 (stereo unspecified) | n | n | n | n | n | n
O=C(O)c1cccc(Cn2cc(Br)cn2)c1 | n | n | n | n | n | n
COc1ccccc1CNc1nc(NCc2ccccc2)nc2ccsc12 | 92 | 76 | 36 | n | n | 75
CSc1cc(C)nc(N(C)C(C)=O)n1 | n | n | n | n | 19 | n
O=C(Nc1csc([N+](=O)[O-])c1)Nc1ccccc1Cl | 29 | 45 | n | n | n | n
O=C1CCCC(=NNC(=O)c2cc3ccccc3cc2O)C1 | n | n | 26 | n | n | n
CCN(CC)CCOC(=O)C1(c2ccc(OC)c(OC)c2)CCCC1 | n | 28 | n | n | n | n
C/C=C(/C)C(=O)OC1CC(C)(C)C[C@H]2C3=CC[C@@H]4[C@@]5(C)CCC(O[C@@H]6O[C@@H](C(=O)O)[C@@H](O)C(O[C@@H]7OC[C@H](O)[C@@H](O)[C@@H]7O[C@@H]7OC(CO)C(O)[C@@H](O)[C@@H]7O)C6O[C@@H]6OC(CO)C(O)C(O)C6O)[C@@](C)(CO)[C@@H]5CC[C@]4(C)[C@]3(C)CC(O)[C@@]12CO (stereo partly specified) | n | n | n | n | n | 75
COc1cc(/C=C(\C#N)c2nc3ccccc3s2)cc([N+](=O)[O-])c1O | n | n | n | n | n | n
Cc1ccc(N=N/C(=C\O)C(=O)c2ccc(Cl)cc2)cc1 | n | n | n | n | n | n
CCOc1ccc(Br)cc1/C(C)=N\NC1=NCCN1 | n | 32 | n | n | n | n
S=C(Nc1cc(Cl)cc(Cl)c1)NC1CCN(Cc2ccccc2)CC1 | n | 28 | n | n | n | 35
O=C(Nc1ccc(F)cc1)C(c1ccncc1)N1CCN(CC(=O)N2CCCC2)CC1 (stereo unspecified) | n | n | n | n | n | n
CC(C)(C)C(=O)NC(=S)NNC(=O)c1ccc(-c2ccccc2)cc1 | 98.5 | 96.6 | 101.0 | n | n | 140.9
COc1ccc(CCn2c(=O)[nH]c3cc(C(=O)NCCN4CCOCC4)ccc3c2=O)cc1OC | n | n | n | n | 29 | n
CSc1nc(SC(C)C(=O)O)c2c3c(sc2n1)COC(C)(C)C3 (stereo unspecified) | n | n | n | n | n | n

Screens (PubChem)
